The source of these data is ChEMBL document CHEMBL4257499, “Triazole-diindolylmethane conjugates as new antitubercular agents: synthesis, bioevaluation, and molecular docking” (Medchemcomm, 2018).

Values after ≈ are worked out from the molar mass of the structure shown. Active and inactive are the calls of the source. No cut-off for these calls is given here.

The subject of assay [1] is Mycobacterium tuberculosis. The assay is described as follows: Antimycobacterial activity against active stage of Mycobacterium tuberculosis H37Ra ATCC 25177 at 3 to 30 ug/ml by XRMA relative to control. It counts as functional. A digest of the protocol:
(§1)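 Mtb H37Ra, from a -80 °C stock subcultured once in liquid medium, grown in M. pheli minimal medium (KH2PO4, trisodium citrate, MgSO4, asparagine, glycerol; pH 6.6) in 96-well plates. Primary screen at 30, 10 and 3 µg/mL. XTT reduction menadione read-out at 470 nm against cell-free blank. % inhibition = (control − compound)/(control − blank) × 100, with DMSO-vehicle wells as 100% growth. Duplicates.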

Assay [2] relates to Mycobacterium tuberculosis. The assay is described as follows: Antimycobacterial activity against dormant stage of Mycobacterium tuberculosis H37Ra ATCC 25177 at 3 to 30 ug/ml by XRMA relative to control. In kind it is functional. A digest of the protocol: as §1
For assay [3], the system named is Mycobacterium tuberculosis. The assay can be described thus: Antimycobacterial activity against active stage of Mycobacterium tuberculosis H37Ra ATCC 25177 by XRMA. In kind it is functional, organism-based. A digest of the protocol:
(§2)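 Mtb H37Ra in M. pheli medium (pH 6.6) in 96-well plates. XTT reduction menadione read-out at 470 nm, with DMSO vehicle as 100% growth. MIC derived from the dose-response curve. Duplicates, average ± standard deviation.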

Assay [4] deals with Mycobacterium tuberculosis. The assay can be described thus: Antimycobacterial activity against dormant stage of Mycobacterium tuberculosis H37Ra ATCC 25177 by XRMA. In kind it is functional, organism-based. A digest of the protocol:
as §2

In another assay the test system is Staphylococcus aureus. The assay is described as follows: Antibacterial activity against Staphylococcus aureus NCIM 2010 at 3 ug/ml after 8 hrs relative to control. In kind it is functional. A digest of the protocol:
(§3)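 Cultures grown to OD600 of 1, then set at 0.1 OD600 and exposed to compound at 3 µg/mL for 8 h at 37 °C. Ampicillin was the positive control. Activity is reported as % inhibition.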

Another assay relates to Bacillus subtilis. The assay can be described thus: Antibacterial activity against Bacillus subtilis NCIM 2079 at 3 ug/ml after 8 hrs relative to control. In kind it is functional. A digest of the protocol: as §3

On to `Clc1ccc(-n2cc(C(c3c[nH]c4ccccc34)c3c[nH]c4ccccc34)nn2)cc1`, for which the result in assay [1] and in assay [2] was Active.
Take `O=[N+]([O-])c1ccc(-n2cc(C(c3c[nH]c4ccccc34)c3c[nH]c4ccccc34)nn2)cc1`: the result in assay [1] and in assay [2] was Active.
With `Clc1cccc(-n2cc(C(c3c[nH]c4ccccc34)c3c[nH]c4ccccc34)nn2)c1`, the Activity in assay [1] and in assay [2] was more than 87.18% throughout. Moreover, the figures for the IC50 in assay [3] and in assay [4] were 2.04 µg/mL (≈ 4.81 µM) and 0.37 µg/mL (≈ 0.873 µM), respectively. In addition, the IC90 in assay [3] and in assay [4] was more than 30 µg/mL each time.
In the case of `Clc1cccc(-n2cc(C(c3c[nH]c4ccc(Br)cc34)c3c[nH]c4ccc(Br)cc34)nn2)c1`, the Activity is 71.77% with Staphylococcus aureus, more than 87.18% in assay [1] and more than 87.18% in assay [2]. Further, the half-inhibitory concentration (IC50) was 0.22 µg/mL (≈ 0.378 µM) in assay [3] and 0.12 µg/mL (≈ 0.206 µM) in assay [4]. Further, the figures for the IC90 in assay [3] and in assay [4] were 13.5 µg/mL (≈ 23.2 µM) and 9.84 µg/mL (≈ 16.9 µM), respectively.
For the compound `O=[N+]([O-])c1ccc(-n2cc(C(c3c[nH]c4ccc(Br)cc34)c3c[nH]c4ccc(Br)cc34)nn2)cc1`, the Activity in assay [1] and in assay [2] was more than 87.18% in each case. Besides, the figures for the 50% inhibitory concentration (IC50) in assay [3] and in assay [4] were 14.8 µg/mL (≈ 25 µM) and 2.96 µg/mL (≈ 5 µM), respectively. The concentration for an effect of 90% (IC90) in assay [3] and in assay [4] was more than 30 µg/mL each time.
As for `COc1ccc(-n2cc(C(c3c[nH]c4ccc(Br)cc34)c3c[nH]c4ccc(Br)cc34)nn2)cc1`, the Activity in assay [1] and in assay [2] was more than 88.22% each time.
Regarding `Brc1ccc2[nH]cc(C(c3cn(-c4ccccc4)nn3)c3c[nH]c4ccc(Br)cc34)c2c1`, the figures for the Activity (in the assay on Bacillus subtilis; in assay [1]; in assay [2]) were more than 70%, more than 87.18% and more than 87.18%, respectively. The IC50 stood at 2.19 µg/mL (≈ 4 µM) in assay [3] and 1.55 µg/mL (≈ 2.83 µM) in assay [4]. The IC90 in assay [3] came to 30 µg/mL (≈ 54.8 µM); in assay [4], 9.39 µg/mL (≈ 17.2 µM).
Consider `CC(=O)Nc1ccc(-n2cc(C(c3c[nH]c4ccc(Br)cc34)c3c[nH]c4ccc(Br)cc34)nn2)cc1`, for which the Activity in the assay on Bacillus subtilis is reported as more than 70%; in assay [1] it was more than 87.18%; in assay [2] it was more than 87.18%. Moreover, the IC50 in assay [3] worked out at 1.52 µg/mL (≈ 2.52 µM); in assay [4], 1 µg/mL (≈ 1.65 µM). For the same compound, the IC90 in assay [3] came to 6.16 µg/mL (≈ 10.2 µM); in assay [4] it was 3 µg/mL (≈ 4.96 µM).
Turning to `Clc1ccc(-n2cc(C(c3c[nH]c4ccc(Br)cc34)c3c[nH]c4ccc(Br)cc34)nn2)cc1`, the Activity with Bacillus subtilis is listed as more than 70%; in assay [1], more than 88.22%; in assay [2] it was more than 88.22%.
For the compound `COc1ccc(-n2cc(C(c3c[nH]c4ccccc34)c3c[nH]c4ccccc34)nn2)cc1`, the outcome in assay [1] and in assay [2] was Active.
In the case of `CC(=O)Nc1ccc(-n2cc(C(c3c[nH]c4ccccc34)c3c[nH]c4ccccc34)nn2)cc1`, the result in assay [1] and in assay [2] was Active.
Turning to `Cc1ccc(-n2cc(C(c3c[nH]c4ccc(Br)cc34)c3c[nH]c4ccc(Br)cc34)nn2)cc1`, the result in assay [1] and in assay [2] was Active.
In assay [3], `CO[C@H]1/C=C/O[C@@]2(C)Oc3c(C)c(O)c4c(O)c(c(/C=N/N5CCN(C)CC5)c(O)c4c3C2=O)NC(=O)/C(C)=C\C=C\[C@H](C)[C@H](O)[C@@H](C)[C@@H](O)[C@@H](C)[C@H](OC(C)=O)[C@@H]1C` [RIFAMPIN] returned an IC50 of 0.02 µg/mL (≈ 0.0243 µM) and an IC90 of 0.53 µg/mL (≈ 0.644 µM). Besides, the IC90 in assay [4] came to 0.8 µg/mL (≈ 0.972 µM).
In the case of `O=[N+]([O-])c1cccc(-n2cc(C(c3c[nH]c4ccc(Br)cc34)c3c[nH]c4ccc(Br)cc34)nn2)c1`, the values for the Activity (in the assay on Bacillus subtilis; in assay [1]; in assay [2]) were more than 70%, more than 87.18% and more than 87.18%, respectively. Besides, the results for the IC50 in assay [3] and in assay [4] were 6.25 µg/mL (≈ 10.6 µM) and 2.56 µg/mL (≈ 4.32 µM), respectively. Besides, the IC90 in assay [3] and in assay [4] was more than 30 µg/mL each time.
Regarding `COc1ccccc1-n1cc(C(c2c[nH]c3ccc(Br)cc23)c2c[nH]c3ccc(Br)cc23)nn1`, the outcome in assay [1] and in assay [2] was Active.
In the case of `O=[N+]([O-])c1ccccc1-n1cc(C(c2c[nH]c3ccccc23)c2c[nH]c3ccccc23)nn1`, the result in assay [1] and in assay [2] was Active.
With `c1ccc(-n2cc(C(c3c[nH]c4ccccc34)c3c[nH]c4ccccc34)nn2)cc1`, the result in assay [1] and in assay [2] was Active.
In the case of `Cc1ccc(-n2cc(C(c3c[nH]c4ccccc34)c3c[nH]c4ccccc34)nn2)cc1`, the outcome in assay [1] and in assay [2] was Active.
Take `COc1ccccc1-n1cc(C(c2c[nH]c3ccccc23)c2c[nH]c3ccccc23)nn1`: the result in assay [1] and in assay [2] was Active.
As to `O=[N+]([O-])c1ccccc1-n1cc(C(c2c[nH]c3ccc(Br)cc23)c2c[nH]c3ccc(Br)cc23)nn1`, the Activity in assay [1] and in assay [2] was more than 87.18% throughout. For the same compound, the results for the IC50 in assay [3] and in assay [4] were 2.27 µg/mL (≈ 3.83 µM) and 1 µg/mL (≈ 1.69 µM), respectively. The results for the IC90 in assay [3] and in assay [4] were more than 30 µg/mL and 30 µg/mL (≈ 50.7 µM), respectively.

For orientation: IC50 means the concentration that inhibits the measured activity by half. Usually IC90 stands for the concentration needed for an effect of 90%. Read a high IC90 as a need for much substance.
